This note sets out measurements from the EternaBench riboswitch data.

The test system of the data set is MS2 coat protein. In words: apparent Kd, MS2 coat protein; higher = weaker binding; RNA-MaP array; FMN 200 µM where present. A digest of the protocol:
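The apparent Kd is the median of filtered binding-curve fits, one per cluster, to green signal normalised to red-channel RNA signal and control-cluster median Fmax. The clusters were on Illumina sequencing chips, and stalled E. coli RNA polymerase had transcribed the designs on them. Titration used SNAP-549-labelled MS2 coat protein from 0.7 or 1.5 nM, doubling to 3 µM, without and then with constant ligand, in 100 mM Tris-HCl pH 7.5, 80 mM KCl, 4 mM MgCl2, BSA, DTT, yeast tRNA and Tween-20.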

Setting [1] is: designed as: OFF switch for flavin mononucleotide, no ligand.
[2] abbreviates: ligand present: flavin mononucleotide, designed as: OFF switch for flavin mononucleotide.
[3] abbreviates: designed as: ON switch for flavin mononucleotide, no ligand.
[4] abbreviates: ligand present: flavin mononucleotide, designed as: ON switch for flavin mononucleotide.

In general, apparent Kd refers to a dissociation constant that holds for the conditions of the assay.

For “UAAACGUUCUAGAAGGUGCUAGCGAUAAGCUAGCAAGGAUAUAGACAUGAGGAUCACCCAUGUCUUUGUGACAUCGACAUACUU”, the “apparent Kd” value is, setting by setting: under setting [1], 9.03 nM; under setting [2], 12.1 nM.

Consider “CGCUGUCACGCAGGAUAUGCAUUGGAUUACAAUGCAGAAGGGCGAUUACAUGAGGAUCACCCAUGUGUUGACAGUGAAGAAGAG”, for which the “apparent Kd” value runs as follows: under setting [3], 1240 nM; under setting [4], 80.6 nM. With “GUACUGUAGUGAGGAUAUACGAGUACGAUAGUACGGCGAUCCAUAUAUACAUGAGGAUCACCCAUGUAGAAGGCACUUCAGUAC”, the “apparent Kd” value runs as follows: under setting [1], 8.66 nM; under setting [2], 109 nM. “UGAAAUCAUGUAGGAUAUGCAUGGCGAAGCUACGCAGAAGGACAUGAGGAUCACCCAUGUUAUAGCUACCCAGUUCGGUGGCAG”: the “apparent Kd” value under setting [1] came out at 46.2 nM and the “apparent Kd” value under setting [2] was 174 nM. Take “GGAUAGGACAGAGGAUAUACGUGCUAGAGAAACUAGCAAAAUUUCCUCACAUGAGGAUCACCCAUGUAGAAGGCUGUCCUAUCG”: the “apparent Kd” value runs as follows: under setting [1], 14.5 nM; under setting [2], 543 nM. For “GUGAGGUCAGGAUAUGCAUGGCGGGACUUGCGUCGUGGCGUGCAGAAGGGACAUGAGGAUCACCCAUGUGGAGC”, the “apparent Kd” value reads like this: under setting [1], 81.6 nM; under setting [2], 194 nM.

For the sequence “GCAUAGGACAGAGGAUAUACGUGCUAGAGAUACUAGCAAAAUUUCCUCACAUGAGGAUCACCCAUGUAGAAGGCUGUCCUAUCG”, the “apparent Kd” value is, setting by setting: under setting [1], 17.6 nM; under setting [2], 422 nM. “GCCUUACCGGUCAGGAUAUACAUUUGUUACUCCUUGUAGAAGGGACAUGAGGAUCACCCAUGUACAUUACAUUC”: the “apparent Kd” value reads like this: under setting [1], 19.4 nM; under setting [2], 20.4 nM. On to “AUUACAUGAGGAUCACCCAUGUACAGAACGUUUCAUUACAGUGAGGAUAUACGAAAUGUAAAAGCGUAGAAGGCACUGGGUACA”, for which the “apparent Kd” value under setting [3] came out at 29.5 nM and the “apparent Kd” value under setting [4] stood at 22.2 nM. Regarding “CGAUAGGACAGAGGAUAUACACAUGAGGAUCACCCAUGUAAUUACAAUUCUUAAGAUUCAAACAUGUAGAAGGCUGUCCUAUCG”, the “apparent Kd” value reads like this: under setting [1], 35.9 nM; under setting [2], 13.1 nM. In the same order, the values of “UGUCGGAGCAGAGGAUAUUACAUGAGGAUCACCCAUGUAUGAACCAAUAGCUUGAAACAGCAAUGUAAGAAGGCUGCUCCGACA” are 7.66 nM and 84.2 nM. With “UGUAAAUUAUUAAGUAAUUAGGCGAAGGAUAUAUAACAUGAGGAUCACCCAUGUACUAAAUUGAAGUAGAAGGUUGAACAUUUC”, the “apparent Kd” value by setting is: under setting [3], 14.5 nM; under setting [4], 12.9 nM. Turning to “GGUACUCAAAGAGUACCAAUACGAACAUGAGGAUCACCCAUGUAGGAUAUGCUACAAAAGGAGUAGCAGAAGGACAUGUGCCUA”, the “apparent Kd” value under setting [1] was determined as 13 nM and the “apparent Kd” value under setting [2] amounted to 60.8 nM. Regarding “UUAAUAGUAGGAUAUACAUGAGGAUCACCCAUGUAGCAACUACACAAAGGAACCUGAUGUAGAAGGACUCCCAA”, the “apparent Kd” value under setting [1] came to 14.4 nM and the “apparent Kd” value under setting [2] was 14.5 nM.

As for “GGUACUCAAAGAGUACUUGGUCGAACAUGAGGAUCACCCAUGUAGGAUAUGCGAAGCAAGAAGUAGCAGAAGGGCAUGUGCAGC”, the “apparent Kd” value is, setting by setting: under setting [1], 17.7 nM; under setting [2], 16.1 nM. For the sequence “GACUCGAAUGUAGGAUAUGCUGAGGAAUACUCAGCAGAAGGACAUGAGGAUCACCCAUGUAAAUGAGUGAAUAAUAAACGAGUC”, the “apparent Kd” value is 1410 nM under setting [1] and 197 nM under setting [2]. Consider “GUAUCUUACCGAGGAUAUUUACGAUUAGUGUAGACAUGAGGAUCACCCAUGUGGCCUUAGUCACGGGAGAAGGCGGUUUGAUAC”, for which the “apparent Kd” value runs as follows: under setting [3], 233 nM; under setting [4], 59 nM. For “CAUACCUGUGAAGGAUAUACGUUGUUAGCUACCGUAGAAGGUCACAUGAGGAUCACCCAUGUCAAGGCAAGAACAUGAUCCGAA”, the “apparent Kd” value runs as follows: under setting [1], 304 nM; under setting [2], 566 nM. Turning to “UGGUACUAGGGAGGAUAUGGGAAUAUACAUGAGGAUCACCCAUGUUUAAGAAUGCCGAGAGGCAACUAGAAGGCCCUAGUACCU”, the “apparent Kd” value stood at 11.1 nM under setting [3] and 4.85 nM under setting [4].

Take “UGAUACAUGAGGGUCUCCCAUGACAUGAGGAUCACCCAUGUGCAGGAUAUACGUGUGAUGGUAUAGUAGAAGGGCAGUCUAUGU”: the “apparent Kd” value under setting [1] is 102 nM and the “apparent Kd” value under setting [2] amounted to 133 nM.

Take “AAAAAGGCAGGAUAUACAUGAGGAUCACCCAUGUUAAAAAAAAAAAAAAAAAAAAAGUGUAGAAGGGCCAAAAA”: the “apparent Kd” value runs as follows: under setting [1], 55.6 nM; under setting [2], 55 nM. Turning to “GCGUGACAUGAGGAUCACCCAUGUACUCGAGAAAUCGAGUGUAGAAGGGUGACCGGUCGUUUGGCACAGGAUAUACACGCUGUG”, the “apparent Kd” value runs as follows: under setting [3], 27.3 nM; under setting [4], 16.3 nM. In the case of “CAUCUACAGGGAGGAUAUACAUGAGGAUCACCCAUGUCAUCAUACGAUCUUUCUUUUGUAUGAGUGUAGAAGGCCCAACUACCA”, the “apparent Kd” value reads like this: under setting [1], 15.2 nM; under setting [2], 15.2 nM. Take “UUCGGUGAAGGAUAUAGGGCUCGGUACAUGAGGAUCACCCAUGUUGCUUUAUGUUCCACCCUAGAAGGUUAUCACC”: the “apparent Kd” value reads like this: under setting [1], 417 nM; under setting [2], 370 nM. On to “GACAUGGUCCAGAAGGGCUAUUUAUUUAAGUAUGAUUUAGAACAGCAUAGCAGGAUAUGGCUAACAUGAGGAUCACCCAUGUUC”, for which the “apparent Kd” value runs as follows: under setting [3], 20.1 nM; under setting [4], 13.3 nM. Regarding “UGUCCAUAGCAGAAGGACAUAAAUUUCCAUGAAAACAUGAGGAUCACCCAUGUAGGAUAUGCUAUGGACUAAGAGCGAAAGCUC”, the “apparent Kd” value reads like this: under setting [1], 5.21 nM; under setting [2], 10.3 nM.

Regarding “AUUAUUGACGUAGGAUAUUGUUACAUGAGGAUCACCCAUGUUAUUUGGGAACUAGGAAUAUUUUACAAGAAGGACGUUGUUAAA”, the “apparent Kd” value was 74.9 nM under setting [3] and 92.1 nM under setting [4].

Regarding “CCGCAUAAGCAGGAUAUCGUAUCGGAUACGAUACGAGAAGGGUUUACAUGAGGAUCACCCAUGUUCCUUAGCGG”, the “apparent Kd” value runs as follows: under setting [1], 29.7 nM; under setting [2], 48.1 nM. As for “AGUAUGUACGCAGGAUAUACAUGAGGAUCACCCAUGUGGAACAGUGUAGUACUAGUUGAUCCUCAGUAGAAGGGCGGUCGAAUA”, the “apparent Kd” value came out at 63.6 nM under setting [1] and 46.4 nM under setting [2]. For “GCCAUCGCAUGAGGAUAUGCUCGGGUUUCCCGAGCAGAAGGCAUGUCAAAAGACAUGAGGAUCACCCAUGUAGUUAAGAUGGCA”, the “apparent Kd” value runs as follows: under setting [3], 122 nM; under setting [4], 8.11 nM. For the sequence “CCUGUGUGAGGAUAUGGUGUUAAAAAAAAAAAAUAGCUCCUCCAGAAGGCACAUGAGGAUCACCCAUGUCGUGG”, the “apparent Kd” value is, setting by setting: under setting [1], 33.5 nM; under setting [2], 69.2 nM. For the sequence “AAGAAACAUGAGGAUCACCCAUGUAAGAUAAACACAGGAUAUGCGAAAAGAAACAAAGAAGCAGAAGGGUGAAGAA”, the “apparent Kd” value reads like this: under setting [3], 68.2 nM; under setting [4], 19.7 nM. Take “AUUAUUAAGGUAGGAUAUAGUAUAAUAAUUAAAUUAGAAGGAUCUCACAUGAGGAUCACCCAUGUAAGAGGAUCACCCAUGUAU”: the “apparent Kd” value by setting is: under setting [1], 10.3 nM; under setting [2], 10.4 nM. Turning to “GUAGUGUAGUGAGGAUAUACGAGAUCGAUAGAUCGGCGAUCCAAUUAUACAUGAGGAUCACCCAUGUAGAAGGCACUUCACUAC”, the “apparent Kd” value came to 10.1 nM under setting [1] and 59.2 nM under setting [2]. In the case of “GCAUGGGCCGUCAGGAUAUAGGCGCCGUGAAGGUAUUAGAAGGGACAUGAGGAUCACCCAUGUAUGAGAAAAGA”, the “apparent Kd” value was found to be 36.7 nM under setting [1] and 42.7 nM under setting [2]. Turning to “AUUGUGUGAGGAUAUUAGCAGUAGACGAAUGGAGUCGUGGCUGAGAAGGCACAUGAGGAUCACCCAUGUUCCUU”, under setting [2], the “apparent Kd” value is 88.3 nM. Regarding “UUUAAUUUAAUUAAGAUCACAUGAGGAUCACCCAUGUAAUUAUAGGAUAUCAGCUCGUUUAGAGCUGAGAAGGAUAAUUACAUA”, the “apparent Kd” value under setting [1] amounted to 78.9 nM and the “apparent Kd” value under setting [2] is 53.4 nM. Turning to “AAAAGUUGAGGAUAUGGCUAUUUGGACAUGAGGAUCACCCAUGUGUCUAUGGCCCGGGUGCCAGAAGGUGAUUACU”, the “apparent Kd” value by setting is: under setting [1], 92.2 nM; under setting [2], 94.3 nM. Turning to “ACCUCACAUGAGGAUCACCCAUGUUAGGAUAUAUAAUCGUCGGCCUAGGGCCGGAGAUAUAGAAGGAGCAUAAC”, the “apparent Kd” value by setting is: under setting [1], 16.9 nM; under setting [2], 19.7 nM. The matching figures for “AAAUGCCUGUCGAUGCUCGACAUGAGGAUCACCCAUGUACAGCAGGAUAUGCAGAACAACCUCGUGCAGAAGGGCUGUACCAAU”: 54.3 nM and 157 nM.

In the case of “AUGAGGUCAGGAUAUGCAUGGCGGGACUUGCGUCGUGGCGUGGAGAAGGGACAUGAGGAUCACCCAUGUGGAGG”, the “apparent Kd” value under setting [1] was found to be 108 nM and the “apparent Kd” value under setting [2] came to 88.3 nM. Regarding “CAUUAAUUAAUUAUAGUAUUUAUACAGGAUAUGUAACAUGAGGAUCACCCAUGUAUACAUGGGAAACAGAAGGGUAUUUAUAGA”, the “apparent Kd” value was 32 nM under setting [1] and 28.8 nM under setting [2]. On to “GGAUGAGAAACUCAUCCUUAACGAACAUGAGGAUCACCCAUGUAGGAUAUGCUACUCAAAGAGUAGCAGAAGGACAUGUGCCUU”, for which the “apparent Kd” value by setting is: under setting [1], 29.9 nM; under setting [2], 264 nM. As for “CCACGUGCUCAGAAGGGCUUUAAACACAAAUUAGCAGGAUAUGAGGACCGGUCGUGACAUGAGGAUCACCCAUGUUUUGUCUAG”, the “apparent Kd” value reads like this: under setting [3], 38.6 nM; under setting [4], 12.2 nM.

Turning to “UGUUAUAGAGGAUAUGCGUGAAUAUAGAUUCAUGGAAAUUUACAUGAGGAUCACCCAUGUAGAAGGCUGUGAUU”, the “apparent Kd” value was 14.4 nM under setting [1] and 15.3 nM under setting [2]. In the same order, the values of “UGUCGGAGCAGAGGAUAUUACAUGAGGAUCACCCAUGUAUGAACCAAUAGCUAGAAACAGCAAUGUAAGAAGGCUGCUCCGACA” are 8.97 nM and 113 nM. As to “UGGUACUAGGGAGGAUAUGGGAUGAUACAUGAGGAUCACCCAUGUUUAAGAAUGCCGAGAGGCAACUAGAAGGCCCUAGUACCU”, the “apparent Kd” value by setting is: under setting [3], 448 nM; under setting [4], 174 nM. As for “GGAUCGAAUGUCAGGAUAUACCACUGGAUACAGUGGUAGAAGGGACAUGAGGAUCACCCAUGUGUUAUCGAUCC”, the “apparent Kd” value was 40.4 nM under setting [1] and 114 nM under setting [2].
